According to ChEMBL document CHEMBL4613273, “Discovery of Aryl Formyl Piperidine Derivatives as Potent, Reversible, and Selective Monoacylglycerol Lipase Inhibitors” (J Med Chem, 2020):
pEC50, pKi: −log10 of the molar value. The source made the active and inactive calls. The rule behind the calls is not given here.

What was measured:
[1] = Half life in Sprague-Dawley rat plasma at 10 mg/kg, ig measured over 1 to 300 mins post dose by LC-MS/MS analysis; type: ADME, organism-based; conditions: po
[2] = Growth inhibition of mouse L929 cells at 20 uM incubated for 24 to 72 hrs relative to control; type: cell-based; conditions: read-out: GI
How it was run: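 Mouse fibroblast L929 cells were exposed to the compound, including 20 μM, for 24, 48 and 72 h. Growth inhibition was read against control, from 3 independent experiments.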

[3] = AUC (0 to t) in Sprague-Dawley rat plasma at 10 mg/kg, ig measured over 1 to 300 mins post dose by LC-MS/MS analysis; type: ADME, organism-based; conditions: in vivo, po
[4] = Bioavailability (0 to t) in Sprague-Dawley rat plasma at 10 mg/kg, ig measured over 1 to 300 mins post dose by LC-MS/MS analysis
[5] = Bioavailability (0 to infinity) in Sprague-Dawley rat plasma at 10 mg/kg, ig measured over 1 to 300 mins post dose by LC-MS/MS analysis
[6] = test system: Mus musculus; test: Antidepressant activity in ICR mouse model of reserpine-induced depression assessed as immobility time at 5 mg/kg, ig by tail suspension test (reference value: 132.38 +/- 44.51 secs); type: functional
[7] = test system: Mus musculus; test: Antidepressant activity in ICR mouse model of reserpine-induced depression assessed as reduction in fear at 4 to 16 mg/kg, sc for 6 days followed by reserpine injection 2 hrs after last compound dose and measured after 2 hrs; type: functional, organism-based
How it was run: (§1)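 In mice, depression was induced with reserpine 4 mg/kg, and the compound was given s.c. at 4, 8 or 16 mg/kg. Controls received phosphate buffer alone. Awakening, finger contact, fear, head touch, autonomous movement, straight and eyelid closure were scored. Data are mean ± SD of 3 independent experiments.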

[8] = test system: Mus musculus; test: Antidepressant activity in ICR mouse model of reserpine-induced depression assessed as reduction in straight scores at 4 to 16 mg/kg, sc for 6 days followed by reserpine injection 2 hrs after last compound dose and measured after 2 hrs; type: functional, organism-based; how it was run: as §1
[9] = test system: Mus musculus; test: Antidepressant activity in ICR mouse model of reserpine-induced depression assessed as reduction in eyelid closure at 4 to 16 mg/kg, sc for 6 days followed by reserpine injection 2 hrs after last compound dose and measured after 2 hrs; type: functional, organism-based; how it was run: as §1
[10] = test system: Mus musculus; test: Antidepressant activity in ICR mouse model of reserpine-induced depression assessed as reduction in awakening at 4 to 16 mg/kg, sc for 6 days followed by reserpine injection 2 hrs after last compound dose and measured after 2 hrs; type: functional, organism-based; how it was run: as §1
[11] = AUC (0 to infinity) in Sprague-Dawley rat brain at 10 mg/kg, ig measured over 5 to 720 mins post dose by LC-MS/MS analysis; conditions: in vivo
[12] = Half life in Sprague-Dawley rat brain at 10 mg/kg, ig measured over 5 to 720 mins post dose by LC-MS/MS analysis
[13] = target: Cannabinoid receptor 1 (Homo sapiens, UniProt P21554); test: Inhibition of CB1 receptor (unknown origin) expressed in Flpin-CHO cells incubated for 10 mins by Eu-cAMP tracer based cAMP accumulation assay; type: functional, cell-based
[14] = Stability in rat liver microsomes assessed as parent compound remaining level at 100 uM pre-incubated for 5 mins before NADPH addition and measured after 60 mins by UPLC-MS/MS analysis; type: ADME, Microsome; conditions: read-out: Stability
How it was run: (§2)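 Liver microsomes from human, mouse and rat were incubated with the compound. Remaining parent compound was followed at several time points up to 60 min and expressed as percent remaining.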

[15] = Cmax in Sprague-Dawley rat plasma at 10 mg/kg, ig measured over 1 to 300 mins post dose by LC-MS/MS analysis; type: ADME, organism-based; parameters: dose 10 mg/kg, route […]; conditions: po
[16] = Tmax in Sprague-Dawley rat plasma at 10 mg/kg, ig measured over 1 to 300 mins post dose by LC-MS/MS analysis; type: ADME, organism-based; conditions: po
[17] = AUC (0 to infinity) in Sprague-Dawley rat plasma at 10 mg/kg, ig measured over 1 to 300 mins post dose by LC-MS/MS analysis; type: ADME, organism-based; parameters: dose 10 mg/kg, route […], time infinity; conditions: in vivo, po
[18] = Bioavailability (0 to t) in Sprague-Dawley rat plasma at 10 mg/kg, ig measured over 1 to 300 mins post dose by LC-MS/MS analysis; type: ADME, organism-based; conditions: po
[19] = Cmax in Sprague-Dawley rat plasma at 10 mg/kg, iv measured over 1 to 300 mins post dose by LC-MS/MS analysis; type: ADME, organism-based; parameters: dose 10 mg/kg, route intravenous
[20] = test system: Mus musculus; test: Antidepressant activity in ICR mouse model of reserpine-induced depression assessed as reduction in finger contact at 4 to 16 mg/kg, sc for 6 days followed by reserpine injection 2 hrs after last compound dose and measured after 2 hrs; type: functional, organism-based; how it was run: as §1
[21] = target: T1, Monoglyceride lipase (Homo sapiens, UniProt Q99685); test: Competitive inhibition of human recombinant MAGL at 31.25 nM to 125 nM pre-incubated for 5 mins before MAGL substrate addition and further incubated for 10 mins
T1 sequence (Q99685 whole entry): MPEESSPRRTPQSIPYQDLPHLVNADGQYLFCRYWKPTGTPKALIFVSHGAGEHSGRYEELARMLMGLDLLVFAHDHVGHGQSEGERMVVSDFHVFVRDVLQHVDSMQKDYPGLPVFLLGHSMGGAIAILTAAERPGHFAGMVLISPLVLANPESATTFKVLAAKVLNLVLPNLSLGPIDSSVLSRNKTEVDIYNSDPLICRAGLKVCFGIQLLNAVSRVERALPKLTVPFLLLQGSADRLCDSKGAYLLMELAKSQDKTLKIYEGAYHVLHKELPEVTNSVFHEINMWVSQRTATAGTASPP
How it was run: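 Mode of inhibition was assessed from Michaelis–Menten kinetics run at several inhibitor concentrations. Enzyme activity was plotted against substrate concentration and fitted to a mixed-model inhibition (competitive, uncompetitive and noncompetitive terms), giving Vmax, Km and α.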

[22] = Stability in mouse liver microsomes assessed as parent compound remaining level at 100 uM pre-incubated for 5 mins before NADPH addition and measured after 60 mins by UPLC-MS/MS analysis; type: ADME, Microsome; conditions: read-out: Stability; how it was run: as §2
[23] = target: T2, Cannabinoid receptor 2 (Homo sapiens, UniProt P34972); test: Inhibition of CB2 receptor (unknown origin) expressed in Flpin-CHO cells at 10 uM incubated for 10 mins by Eu-cAMP tracer based cAMP accumulation assay relative to control
[24] = test system: Mus musculus; test: Antidepressant activity in ICR mouse model of reserpine-induced depression assessed as reduction in autonomous movement at 4 to 16 mg/kg, sc for 6 days followed by reserpine injection 2 hrs after last compound dose and measured after 2 hrs; type: functional, organism-based; how it was run: as §1
[25] = Stability in human liver microsomes assessed as parent compound remaining level at 100 uM pre-incubated for 5 mins before NADPH addition and measured after 60 mins by UPLC-MS/MS analysis; type: ADME, Microsome; conditions: read-out: Stability; how it was run: as §2
[26] = Half life in Sprague-Dawley rat plasma at 10 mg/kg, iv measured over 1 to 300 mins post dose by LC-MS/MS analysis; type: ADME, organism-based
[27] = target: T2, Cannabinoid receptor 2; test: Inhibition of CB2 receptor (unknown origin) expressed in Flpin-CHO cells incubated for 10 mins by Eu-cAMP tracer based cAMP accumulation assay; type: functional, cell-based

T2 sequence (P34972 whole entry): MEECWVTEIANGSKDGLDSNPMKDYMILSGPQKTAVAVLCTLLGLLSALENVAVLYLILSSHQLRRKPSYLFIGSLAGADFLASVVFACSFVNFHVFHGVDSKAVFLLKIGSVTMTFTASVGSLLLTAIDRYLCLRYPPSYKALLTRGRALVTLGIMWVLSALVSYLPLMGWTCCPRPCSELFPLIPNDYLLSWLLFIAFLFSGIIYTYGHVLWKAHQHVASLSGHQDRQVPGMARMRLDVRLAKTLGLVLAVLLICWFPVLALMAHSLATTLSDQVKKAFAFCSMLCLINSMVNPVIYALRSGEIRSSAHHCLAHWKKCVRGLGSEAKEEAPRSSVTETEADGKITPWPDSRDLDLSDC
Chain of Cannabinoid receptor 1 (P21554 whole entry): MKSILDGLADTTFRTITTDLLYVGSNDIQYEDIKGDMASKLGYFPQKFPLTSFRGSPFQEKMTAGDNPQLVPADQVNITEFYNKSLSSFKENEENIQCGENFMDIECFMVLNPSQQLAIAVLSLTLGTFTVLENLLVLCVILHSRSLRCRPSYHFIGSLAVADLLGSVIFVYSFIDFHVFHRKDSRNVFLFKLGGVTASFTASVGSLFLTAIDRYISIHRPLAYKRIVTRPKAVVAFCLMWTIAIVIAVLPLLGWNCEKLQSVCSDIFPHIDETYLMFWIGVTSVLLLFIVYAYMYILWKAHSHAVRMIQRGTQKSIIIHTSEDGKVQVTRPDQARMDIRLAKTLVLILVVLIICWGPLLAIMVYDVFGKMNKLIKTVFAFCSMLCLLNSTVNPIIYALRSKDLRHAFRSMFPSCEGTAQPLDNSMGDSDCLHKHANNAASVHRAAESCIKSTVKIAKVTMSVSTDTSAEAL

With `O=C(Nc1cccc(Cl)c1)C1CCN(C(=O)c2ccc3ccccc3c2)CC1` the half-life [1] was 4.96 h, the inhibition at 20 µM [2] was 8.6% and the AUCt [3] was 9913.54 µg·min/L. It also gave a bioavailability [4] of 12.2%, a bioavailability [5] of 21.6% and a Time [6] of 89.87 s. For the same compound, the Activity [7] was “Active”, the Activity [8] was “Active” and the Activity [9] was “Active”. The Activity [10] was “Active”, the AUC [11] was 3720.04 µg·min/L and the half-life [12] was 2.44 h. For the same compound, the pEC50 [13] was < 5.00, the remaining at 1 h, 100 µM [14] was 17.3% and the Cmax [15] was 83.1 ng/mL. The Tmax [16] was 0.567 h, the AUC [17] was 17791.86 µg·min/L and the bioavailability [18] was 12.2%. The Cmax [19] was 5480 ng/mL, the Activity [20] was “Active” and the pKi [21] was 7.87. For the same compound, the remaining at 1 h, 100 µM [22] was 57.9%, the inhibition [23] was 20.4% and the Activity [24] was “Active”. The remaining at 1 h, 100 µM [25] was 88.5%, the half-life [26] was 1.1 h and the pEC50 [27] was < 5.00.
